PubChem BioAssay AID504818 (Southern Research Specialized Biocontainment Screening …, 2011)
Values joined by “and” are separate entries in the source; they are usually repeats but may differ in a detail not shown here. Equal values may be shown once. Active and inactive are the calls of the source.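 How the source made its calls: active means any dose giving under 70% viability, per first replicate; inactive means the rest.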

Tested on: not listed separately
Assay: HEp-2 cell cytotoxicity, SAR follow-up, cytotoxicity control for RSV inhibitor project, synthesized compounds, set 8 (AID 504818)
Settings: HEp-2 viability, ATP luminescence; at 50 µM (top of the series)
How it was run: (§1)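 Material: uninfected HEp-2 human cells, ATP-based viability; Amount: 10,595 HEp-2 cells per well; Timing: 6 d compound exposure, 37 °C; Dosing: 8-point twofold dilution series, 0.39–50 µM final, 0.5% DMSO; Signal: ATP luminescence (CellTiter-Glo); Replication: each concentration tested in triplicate; Benchmarks: cell-only wells as 100% reference; Buffer or medium: DMEM/F12 with HI-FBS.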
For `COc1ccc(C)cc1NC(=O)[C@@H]1CCCN1S(=O)(=O)c1cccc2cccnc12`, the viability was 82% (inactive).
For `Cc1ccc(NC(=O)C(C)NS(=O)(=O)c2cccc3cccnc23)c(C)c1` (stereo unspecified), the viability was 77.7% (inactive).
For `Cc1ncccc1NC(=O)[C@@H]1CCCN1S(=O)(=O)c1cccc2cccnc12`, the viability was 72.6% (inactive).
In the case of `Cc1ccc(NC(=O)C2CCCN2S(C)(=O)=O)c(C)c1` (stereo unspecified), the viability is reported as 96.3% (inactive).

Tested on: HEp-2 viability, ATP luminescence
Assay: as above
Settings: not given
How it was run: as §1
`CC(C)c1ccccc1NC(=O)[C@@H]1CCCN1S(=O)(=O)c1cccc2cccnc12` gave a CC50 of 30.1 µM.
With `CCCn1c(=O)n(Cc2ccc(C(=O)NCCCOC)cc2)c(=O)c2ccccc21` the CC50 was 22.8 µM.
`O=C(Nc1ccccc1)[C@@H]1CCCN1S(=O)(=O)c1cccc2cccnc12` gave a CC50 of 38.4 µM.
For `Cc1ccc(NC(=O)[C@H]2CCCN2S(=O)(=O)c2cccc3cccnc23)c(C)c1`, the CC50 was 40.9 µM.
In the case of `Cc1ccc(Cl)cc1NC(=O)[C@@H]1CCCN1S(=O)(=O)c1cccc2cccnc12`, the CC50 is reported as 9.25 µM.
With `Cc1ccc(C)c(NC(=O)[C@@H]2CCCN2S(=O)(=O)c2cccc3cccnc23)c1` the CC50 was 36.2 µM and 32.9 µM.
In the case of `Cc1ccc(NC(=O)C2CCCN2S(=O)(=O)c2cccc3ccccc23)c(C)c1` (stereo unspecified), the CC50 is reported as 18.4 µM.
In the case of `Cc1cccc(NC(=O)[C@@H]2CCCN2S(=O)(=O)c2cccc3cccnc23)c1`, the CC50 is reported as 20.8 µM.
`Cc1ccc(C(C)C)cc1NC(=O)[C@@H]1CCCN1S(=O)(=O)c1cccc2cccnc12` showed a CC50 of 10.6 µM.
With `COCCCNC(=O)c1ccc(Cn2c(=O)c3ccccc3n(C)c2=O)cc1` the CC50 was 15 µM.
`Cc1cccc(NC(=O)[C@@H]2CCCN2S(=O)(=O)c2cccc3cccnc23)c1C` showed a CC50 of 49.5 µM.
In the case of `Cc1ccc(C(F)(F)F)cc1NC(=O)[C@@H]1CCCN1S(=O)(=O)c1cccc2cccnc12`, the CC50 is reported as 3.7 µM.
For `Cc1cc(C)cc(NC(=O)[C@@H]2CCCN2S(=O)(=O)c2cccc3cccnc23)c1`, the CC50 was 32.2 µM.
`Cc1ccc(NC(=O)[C@@H]2CCCN2S(=O)(=O)c2cccc3cccnc23)c(C)c1` showed a CC50 of 33 µM.
`Cc1ccc(F)cc1NC(=O)[C@@H]1CCCN1S(=O)(=O)c1cccc2cccnc12` showed a CC50 of 22.5 µM.
Work on `Cc1ccc(Cl)c(NC(=O)[C@@H]2CCCN2S(=O)(=O)c2cccc3cccnc23)c1` yielded a CC50 of 13.6 µM.
`COCCCNC(=O)c1ccc(Cn2c(=O)c3ccccc3n(Cc3cc(C)on3)c2=O)cc1` showed a CC50 of 7 µM.
Molecule `Cc1ccc(NC(=O)C2CCCN2S(=O)(=O)c2cccc3cccnc23)c(C)c1` (stereo unspecified) has a CC50 of 33.4 µM.
With `Cc1ccc(C(C)(C)C)cc1NC(=O)[C@@H]1CCCN1S(=O)(=O)c1cccc2cccnc12` the CC50 was 6.2 µM.
`Cc1ccc(Cn2c(=O)n(Cc3ccc(C(=O)NC(C)(C)C)cc3)c(=O)c3ccccc32)cc1` gave a CC50 of 10.2 µM.
`COCCCNC(=O)c1ccc(Cn2c(=O)c3ccc(Br)cc3n(Cc3ccc(C)cc3)c2=O)cc1` showed a CC50 of 39 µM.
`Cc1ccc(NC(=O)[C@@H]2CCCN2S(=O)(=O)c2cccc3cccnc23)cc1` gave a CC50 of 33.1 µM.
